The values that follow come from ChEMBL document CHEMBL1138835, “Inhibitors of multiple mutants of Plasmodium falciparum dihydrofolate reductase and their antimalarial activities” (J Med Chem, 2004).

Usually Ki stands for a dissociation constant, usually derived from enzyme kinetics or from competition with a known ligand. Read a high Ki as lower affinity. The IC50 is the concentration needed to halve the response being measured. The low end stands for higher potency, the high end for lower potency.

The structures appear in SMILES notation.

Test [1] deals with KB. Kind of test: Relative antiplasmodial activity to cytotoxicity in Plasmodium falciparum Csl-2 infected KB cells. The class given is functional.
Test [2] has as its system BC. Kind of test: Relative antiplasmodial activity to cytotoxicity in Plasmodium falciparum Csl-2 infected BC cells. The class given is functional.
In test [3] the test system is KB. The test can be described thus: Relative antiplasmodial activity to cytotoxicity in Plasmodium falciparum V1/S infected KB cells. The test is classed as functional.
In test [4] the test system is Vero. Kind of test: Relative antiplasmodial activity to cytotoxicity in Plasmodium falciparum V1/S infected Vero cells. The class given is functional.
The test system of test [5] is Vero. The test can be described thus: Relative antiplasmodial activity to cytotoxicity in Plasmodium falciparum TM4/8.2 infected Vero cells. The class given is functional.
For test [6], the system named is BC. Kind of test: Relative antiplasmodial activity to cytotoxicity in Plasmodium falciparum TM4/8.2 infected BC cells. The class given is functional.
In test [7] the target is Bifunctional dihydrofolate reductase-thymidylate synthase (Plasmodium falciparum K1, UniProt P13922). The test can be described thus: Binding affinity towards wild-type dihydrofolate reductase of Plasmodium falciparum.
Bifunctional dihydrofolate reductase-thymidylate synthase (Plasmodium falciparum K1, UniProt P13922), sequence (P13922 whole entry): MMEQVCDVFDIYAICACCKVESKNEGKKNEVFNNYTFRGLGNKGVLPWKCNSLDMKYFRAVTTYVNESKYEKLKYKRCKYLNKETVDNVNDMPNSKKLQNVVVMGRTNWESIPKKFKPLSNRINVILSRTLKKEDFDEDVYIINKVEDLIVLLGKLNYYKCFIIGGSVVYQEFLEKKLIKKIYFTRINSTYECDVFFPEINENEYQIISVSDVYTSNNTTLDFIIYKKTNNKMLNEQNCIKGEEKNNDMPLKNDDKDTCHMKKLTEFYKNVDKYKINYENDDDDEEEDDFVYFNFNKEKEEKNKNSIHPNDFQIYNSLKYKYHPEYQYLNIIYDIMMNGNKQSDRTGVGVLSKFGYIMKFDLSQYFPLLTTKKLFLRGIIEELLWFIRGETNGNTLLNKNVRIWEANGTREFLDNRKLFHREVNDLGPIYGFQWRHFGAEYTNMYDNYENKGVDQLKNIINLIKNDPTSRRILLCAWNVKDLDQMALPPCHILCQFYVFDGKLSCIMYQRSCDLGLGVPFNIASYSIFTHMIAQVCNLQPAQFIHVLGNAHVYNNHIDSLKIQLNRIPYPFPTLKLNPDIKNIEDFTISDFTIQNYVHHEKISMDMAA
Test [8] deals with Vero. Kind of test: Relative antiplasmodial activity to cytotoxicity in Plasmodium falciparum Csl-2 infected Vero cells. The class given is functional.
For test [9], the system named is BC. The test can be described thus: In vitro cytotoxicity against BC cell line. The conditions noted are these: Homo sapiens.
The target of test [10] is Bifunctional dihydrofolate reductase-thymidylate synthase (Plasmodium falciparum K1, UniProt P13922, C59R/I164L/S108N). Kind of test: Binding affinity towards mutant dihydrofolate reductase (C59R+S108N+I164L DHFR) of Plasmodium falciparum.
Bifunctional dihydrofolate reductase-thymidylate synthase (Plasmodium falciparum K1, UniProt P13922, C59R/I164L/S108N), sequence (P13922 whole entry, looked up, stated change not applied): as the sequence (P13922 whole entry) above
The subject of test [11] is Bifunctional dihydrofolate reductase-thymidylate synthase (Plasmodium falciparum K1), P13922 [UNDEFINED MUTATION]. Kind of test: Ratio of binding affinity for mutant (C59R+S108N+I164L) to that of wild type dihydrofolate reductase. A digest of the protocol:
(§1)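 Each ratio is Ki for the mutant PfDHFR divided by Ki for wild-type PfDHFR. The recombinant enzymes were expressed in E. coli BL21(DE3)pLysS and purified on methotrexate-Sepharose. Ki was derived assuming inhibitors compete with substrate binding.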

Test [12] concerns KB. The test can be described thus: Relative antiplasmodial activity to cytotoxicity in Plasmodium falciparum TM4/8.2 infected KB cells. The class given is functional.
Test [13] has as its system Bifunctional dihydrofolate reductase-thymidylate synthase (Plasmodium falciparum K1), P13922 [UNDEFINED MUTATION]. Kind of test: Ratio of binding affinity for mutant (N51I+C59R+S108N+I164L) to that of wild type dihydrofolate reductase. A digest of the protocol: as §1
The target in test [14] is Bifunctional dihydrofolate reductase-thymidylate synthase (Plasmodium falciparum K1, UniProt P13922, C59R/I164L/N51I/S108N). Kind of test: Binding affinity towards mutant dihydrofolate reductase (N51I+C59R+S108N+I164L DHFR) of Plasmodium falciparum.
Bifunctional dihydrofolate reductase-thymidylate synthase (Plasmodium falciparum K1, UniProt P13922, C59R/I164L/N51I/S108N), sequence (P13922 whole entry, looked up, stated change not applied): as the sequence (P13922 whole entry) above
The subject of test [15] is KB. The test can be described thus: In vitro cytotoxicity against Plasmodium falciparum infected KB cell line. The class given is functional, cell-based. The settings on record: Homo sapiens. The method in brief: (§2)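 Cytotoxicity (IC50, μM) run against three mammalian lines: Vero (African green monkey kidney fibroblasts), KB (human epidermoid carcinoma) and BC (human breast cancer). Testing followed the Skehan et al. protocol.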

In test [16] the target is Bifunctional dihydrofolate reductase-thymidylate synthase (Plasmodium falciparum K1, UniProt P13922, C59R/N51I/S108N). Kind of test: Binding affinity towards mutant dihydrofolate reductase (N51I+C59R+S108N DHFR) of Plasmodium falciparum.
Bifunctional dihydrofolate reductase-thymidylate synthase (Plasmodium falciparum K1, UniProt P13922, C59R/N51I/S108N), sequence (P13922 whole entry, looked up, stated change not applied): as the sequence (P13922 whole entry) above
Test [17] addresses Bifunctional dihydrofolate reductase-thymidylate synthase (Plasmodium falciparum K1) (UniProt P13922). Kind of test: Ratio of binding affinity for mutant (N51I+C59R+S108N) to that of wild type dihydrofolate reductase. A digest of the protocol:
as §1

Test [18] deals with Bifunctional dihydrofolate reductase-thymidylate synthase (Plasmodium falciparum K1), P13922 [UNDEFINED MUTATION]. The test can be described thus: Ratio of binding affinity for mutant (A16V+S108T) to that of wild type dihydrofolate reductase. The method in brief: as §1
Bifunctional dihydrofolate reductase-thymidylate synthase (Plasmodium falciparum K1), P13922 [UNDEFINED MUTATION], sequence (P13922 whole entry, looked up, stated change not applied): as the sequence (P13922 whole entry) above
The test system of test [19] is Vero. The test can be described thus: In vitro cytotoxicity against Plasmodium falciparum infected vero cell line. The class given is functional, cell-based. The conditions noted are these: Chlorocebus sabaeus. A digest of the protocol:
as §2

The target in test [20] is Bifunctional dihydrofolate reductase-thymidylate synthase (Plasmodium falciparum K1, UniProt P13922, A16V/S108T). Kind of test: Binding affinity towards mutant dihydrofolate reductase (A16V+S108T DHFR) of Plasmodium falciparum.
Bifunctional dihydrofolate reductase-thymidylate synthase (Plasmodium falciparum K1, UniProt P13922, A16V/S108T), sequence (P13922 whole entry, looked up, stated change not applied): as the sequence (P13922 whole entry) above

Bifunctional dihydrofolate reductase-thymidylate synthase (Plasmodium falciparum K1), sequence (P13922 whole entry, looked up): as the sequence (P13922 whole entry) above

Regarding `Nc1nc(N)c(-c2ccccc2)c(CCCc2ccccc2)n1`, the Safety ratio is 55.6 in test [1]; 92.6 in [2]; 17.4 in [3]; more than 5.8 in test [4]; more than 238 in test [5]; 1191 in [6]. Moreover, the Safety ratio in [8] was more than 18.5; in test [12], 714. The Ki in [7] came out at 0.5 nM; in [10] it was 1.9 nM; in test [14], 4.7 nM; in test [16], 1.1 nM. The 50% inhibitory concentration (IC50) in test [9] was determined as 250000 nM; in test [15] it was 150000 nM. For the same molecule, the results for the Ratio in test [11], in test [13] and in [17] were 3.8, 9.4 and 2.2, respectively.
For `CCc1nc(N)nc(N)c1-c1ccc(Cl)c(Cl)c1` [ETOPRINE], the Ki came to 1 nM in test [7], 41 nM in [10], 53 nM in test [14] and 3.1 nM in test [16]. Besides, the Ratio in [11] was 41; in [13] it was 53; in test [17], 3.1.
Regarding `CCCCCCc1nc(N)nc(N)c1-c1ccccc1`, the Safety ratio in [1] was 37.7; in test [2] it was 89.3; in test [3] it was 17.7; in test [4] it was 8.6; in test [5], 917; in test [6] it was 4467. For the same molecule, the Safety ratio turned out to be 18.3 in test [8] and 1883 in test [12]. The Ki in [7] was found to be 0.3 nM; in [10], 0.7 nM; in test [14], 1.4 nM; in [16], 0.4 nM.
Regarding `COC(=O)CCCc1nc(N)nc(N)c1-c1ccc(Cl)cc1`, the Ki in test [7] was 0.3 nM; in [10] it was 145 nM; in test [14], 360 nM; in test [16], 29.3 nM. The Ratio in test [11] came out at 483; in test [13], 1200; in test [17], 97.7.
`CC1N=C(N)N=C(N)N1c1ccc(Cl)cc1` (stereo not drawn): the Ki in test [7] came out at 4.1 nM; in test [10], 1580 nM; in test [14] it was 2430 nM; in [16], 134 nM. In addition, the Ratio in test [11] is 386; in test [13], 592; in [18] it was 31; in test [17] it was 32.7.
Take `Nc1nc(N)c(-c2ccc(Cl)cc2)c(CCCc2ccccc2)n1`: the Ki was 0.7 nM in test [7], 63 nM in test [10], 170 nM in test [14] and 15.1 nM in test [16]. In addition, the figures for the Ratio in [11], in test [13] and in test [17] were 90, 243 and 21.6, respectively.
For `NC1=NC(c2ccccc2)N(c2cccc(Cl)c2)C(N)=N1` (stereo not drawn), the Safety ratio in [1] is recorded as 348; in test [2] it was 672; in [3], 109; in test [4], 312; in test [5], 446; in test [6] it was 300. Also, the figures for the Safety ratio in [8] and in [12] were 1000 and 155, respectively. Moreover, the IC50 in test [19] came out at 250000 nM; in [9], 168000 nM; in test [15] it was 87000 nM. In addition, the Ki was found to be 11.7 nM in test [7]; 217 nM in test [10]; 10.5 nM in test [20]; 984 nM in test [14]; 111 nM in test [16]. For the same molecule, the Ratio was 18.5 in test [11], 84.1 in [13], 0.9 in test [18] and 9.5 in test [17].
For the molecule `Nc1nc(N)c(-c2cccc(Cl)c2)c(CCCc2ccccc2)n1`, the Safety ratio is reported as 0.4 in test [1]; 0.4 in test [2]; 0.3 in test [3]; 0.4 in test [4]; 3.1 in [5]; 2.4 in [6]. Also, the Safety ratio in [8] is given as 0.6; in test [12] it was 2.4. Further, the figures for the IC50 in [19], in test [9] and in test [15] were 2100 nM, 1600 nM and 1600 nM, respectively. In addition, the Ki in test [7] worked out at 1.2 nM; in test [10] it was 2.2 nM; in test [14] it was 2 nM; in test [16] it was 2 nM. Also, the Ratio in test [11] came to 1.8; in test [13], 1.7; in test [17] it was 1.7.
Regarding `COc1ccc(CCCc2nc(N)nc(N)c2-c2cccc(Cl)c2)cc1`, the Safety ratio in test [1] stood at 5.6; in test [2], 1.1; in test [3] it was 3.2; in [4] it was 0.6; in test [5] it was 7.3; in [6] it was 7.3. In addition, the results for the Safety ratio in test [8] and in [12] were 1.1 and 36.6, respectively. The inhibition constant Ki turned out to be 2.2 nM in test [7], 2.9 nM in test [10], 2 nM in [14] and 1.3 nM in [16]. This molecule yielded an IC50 in test [9] of 3000 nM. In addition, the Ratio turned out to be 1.3 in test [11], 0.9 in [13] and 0.6 in test [17].
In the case of `COC(=O)CCCc1nc(N)nc(N)c1-c1ccccc1`, the Ki in [7] was determined as 0.6 nM; in [10], 15 nM; in test [14] it was 24 nM; in [16], 3.3 nM. In addition, the Ratio worked out at 25 in test [11], 40 in [13] and 5.5 in [17].
For `CC1(C)N=C(N)N=C(N)N1c1ccc(Cl)cc1` [CYCLOGUANIL], the Safety ratio was 1.1 in test [1]; more than 1.3 in test [2]; less than 0.4 in test [3]; more than 1250 in [5]; more than 1250 in [6]; more than 1.3 in [8]. Further, the Safety ratio in [12] turned out to be 1025. Besides, the IC50 was more than 50000 nM in test [19], more than 50000 nM in test [9] and 41000 nM in [15]. Also, the inhibitory constant (Ki) in test [7] is 1.5 nM; in [10], 285 nM; in test [14] it was 420 nM; in test [16], 31.4 nM. In addition, the Ratio in test [11] came to 190; in test [13], 280; in [18] it was 876; in test [17] it was 20.9.
Regarding `CCc1nc(N)nc(N)c1-c1ccc(C)cc1`, the Ki in [7] worked out at 0.4 nM; in test [10] it was 88 nM; in [14], 284 nM; in test [16], 6.9 nM. The Ratio amounted to 220 in [11], 710 in [13] and 17.2 in test [17].
`Nc1nc(N)c(-c2cccc(Cl)c2)c(CCOCCCOc2ccccc2)n1`: the Safety ratio in test [1] was determined as 2.2; in [2], 1.7; in test [3], 1.4; in test [4], 3.3; in test [5], 42.9; in test [6], 14. Also, the Safety ratio in test [8] is 5.2; in test [12], 18.3. Further, the Ki came out at 0.4 nM in test [7], 1.3 nM in test [10], 1.7 nM in test [14] and 0.7 nM in [16]. For the same molecule, the IC50 worked out at 4900 nM in test [9] and 6400 nM in test [15]. Also, the Ratio in test [11] was 3.2; in test [13], 4.2; in [17], 1.7.
For the molecule `CCc1nc(N)nc(N)c1-c1ccc2c(c1)OCO2`, the Ki in test [7] was 1.1 nM; in test [10], 121 nM; in test [14] it was 269 nM; in [16], 8.3 nM. Also, the Ratio amounted to 110 in test [11], 244 in [13] and 7.5 in test [17].
